Assay results from ChEMBL document CHEMBL6121022, “Cytotoxic and Noncytotoxic Steroidal Constituents of Cryptolepis dubia” (J Nat Prod, 2025).
pIC50: −log10 of the molar value.

Columns and labels:
[1] = Inhibition of Na+/K+-ATPase (unknown origin) by luminescent ADP detection assay; set-up: species or system Homo sapiens
Outline: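 NKA activity read as ADP formed, by luminescent ADP detection (ADP-Glo Max). IC50 is the concentration giving 50% inhibition of NKA activity. In vitro measurements were run in triplicate and are representative of three independent experiments.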

[2] = system: HT-29; experiment: Cytotoxicity against human HT-29 cells assessed as inhibition of cell viability incubated for 72 hrs by celltiter-blue cell viability assay; assay type: functional, cell-based; details: HT-29, 72 h
Outline: (§1)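 Cells grown in RPMI 1640 or DMEM with 10% FBS, penicillin 100 units/mL and streptomycin 100 μg/mL. Treated with compounds for 72 h; vehicle negative control, paclitaxel positive control. Viability read by CellTiter-Blue absorbance. IC50 relative to vehicle control by nonlinear regression; triplicate measurements, representative of three independent experiments.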

[3] = system: MDA-MB-231; experiment: Cytotoxicity against human MDA-MB-231 cells assessed as inhibition of cell viability incubated for 72 hrs by celltiter-blue cell viability assay; assay type: functional, cell-based; details: MDA-MB-231, 72 h; outline: as §1
[4] = system: OVCAR-3; experiment: Cytotoxicity against human OVCAR-3 cells assessed as inhibition of cell viability incubated for 72 hrs by celltiter-blue cell viability assay; assay type: functional, cell-based; details: OVCAR-3, 72 h; outline: as §1
[5] = system: OVCAR-5; experiment: Cytotoxicity against human OVCAR-5 cells assessed as inhibition of cell viability incubated for 72 hrs by celltiter-blue cell viability assay; assay type: functional, cell-based; details: OVCAR-5, 72 h; outline: as §1
[6] = system: MDA-MB-435; experiment: Cytotoxicity against human MDA-MB-435 cells assessed as inhibition of cell viability incubated for 72 hrs by celltiter-blue cell viability assay; assay type: functional, cell-based; details: MDA-MB-435, 72 h; outline: as §1

For `C[C@H]1O[C@@H](O[C@H]2[C@@H](O)C[C@H](O[C@H]3[C@@H](O)C[C@H](O[C@H]4CC[C@@]5(C)[C@H](CC[C@@H]6[C@@H]5CC[C@]5(C)[C@@H](C7=CC(=O)OC7)CC[C@]65O)C4)O[C@@H]3C)O[C@@H]2C)C[C@H](O)[C@@H]1O` [DIGITOXIN], the pIC50 [1] was 6.34.

`CO[C@H]1C[C@H](O[C@H]2CC[C@@]3(C)[C@@H](C2)C[C@@H]2O[C@]24[C@@H]3[C@H](O)C(=O)[C@]2(C)[C@H](C3=CC(=O)OC3)CC[C@]42O)O[C@@H](C)[C@@H]1O` gave a pIC50 [2] of less than 5.00, a pIC50 [3] of less than 5.00 and a pIC50 [1] of 4.40. For the same molecule, the pIC50 [4] was 5.15, the pIC50 [5] was less than 5.00 and the pIC50 [6] was less than 5.00.

Molecule `CO[C@H]1C[C@H](O[C@H]2CC[C@@]3(C)[C@@H](C2)C[C@@H]2O[C@]24[C@@H]3[C@H](OC(C)=O)C(=O)[C@]2(C)[C@@H](C3=CC(=O)OC3)CC[C@]42O)O[C@@H](C)[C@@H]1OC(C)=O` has a pIC50 [2] of less than 5.00, a pIC50 [3] of less than 5.00 and a pIC50 [1] of less than 4.00. It also gave a pIC50 [4] of less than 5.00, a pIC50 [5] of less than 5.00 and a pIC50 [6] of less than 5.00.

Work on `C[C@]12CC[C@H]3[C@@H](C=CC4=CC(=O)[C@H](O)C[C@@]43C)[C@@H]1CC[C@@H]2C(=O)CO` yielded a pIC50 [2] of less than 5.00, a pIC50 [3] of less than 5.00 and a pIC50 [4] of less than 5.00. For the same molecule, the pIC50 [5] was less than 5.00 and the pIC50 [6] was less than 5.00.

`CC(=O)O[C@H]1C(=O)[C@@]2(C)[C@H]([C@H](OC(=O)c3ccccc3)[C@]3(O)C[C@H](OC(=O)[C@H](O)[C@@H](NC(=O)c4ccccc4)c4ccccc4)C(C)=C1C3(C)C)[C@]1(OC(C)=O)CO[C@@H]1C[C@@H]2O` [PACLITAXEL] gave a pIC50 [2] of 8.47.

Molecule `C[C@]12CC[C@H]3[C@@H](C=CC4=CC(=O)[C@H](O)C[C@@]43C)[C@@H]1CC[C@@H]2C(=O)O` has a pIC50 [2] of less than 5.00, a pIC50 [3] of less than 5.00 and a pIC50 [1] of less than 4.00. It also gave a pIC50 [4] of less than 5.00, a pIC50 [5] of less than 5.00 and a pIC50 [6] of less than 5.00.
